We go through 3 compounds from paper PMC13618202 (ACS chemical biology, 2026).

Experiment [1] deals with T1, UBA5 (Homo sapiens, UniProt Q9GZZ9).
T1 sequence (Q9GZZ9 37-346): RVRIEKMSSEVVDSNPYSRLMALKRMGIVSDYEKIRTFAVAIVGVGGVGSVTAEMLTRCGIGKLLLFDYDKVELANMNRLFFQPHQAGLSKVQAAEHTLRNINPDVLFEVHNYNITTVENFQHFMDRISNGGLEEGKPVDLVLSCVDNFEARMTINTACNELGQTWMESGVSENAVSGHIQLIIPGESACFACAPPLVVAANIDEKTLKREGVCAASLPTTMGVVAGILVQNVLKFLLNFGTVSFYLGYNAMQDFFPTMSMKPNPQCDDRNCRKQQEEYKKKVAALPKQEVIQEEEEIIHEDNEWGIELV
The experiment is described as follows: Gel-based UBA5-UFM1 charging assay. As to conditions: UBA5 12 μM; UFM1 25 μM; ATP 2 mM; 2 h. The class given is biochemical. In short, it runs like this:
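UBA5 (12 μM) incubated 1 h with test compound (0–100 μM) in 50 mM Bis-Tris pH 6.5, 100 mM NaCl, 10 mM MgCl2. UFM1 (25 μM) and ATP (2 mM) then added for 2 h at 30 °C; zero time points taken before ATP addition. Gel read-out of UBA5–UFM1 thioester, duplicate.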

Experiment [2] has as its target T1, UBA5. The experiment is described as follows: AMP-Glo UBA5 UFMylation assay. Type of experiment: biochemical. As to conditions: read-out: IC50-UBA5-Glo; UBA5 0.8 μM; UFM1 5 μM; ATP 5 μM.
For experiment [3], the system named is coupling enzymes in the AMP-Glo kit. Put plainly: UBA5-free AMP-Glo coupling enzyme assay. The class given is biochemical. As to conditions: 3 mM, no UBA5, ATP 5 μM with or without AMP 5 μM. In short, it runs like this: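 Without UBA5: test compound (0–100 μM) incubated 30 min with AMP-Glo kit components and UFM1 (5 μM), then AMP added to a final 5 μM as direct substrate. Luminescence endpoint read at 37 °C with 2 min integration. Normalized to DMSO wells with AMP (100%) and without AMP (0%). Triplicate.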

The test system of experiment [4] is UBA5. To be noted: read-out: IC50 (UBA5); cited from earlier work.
Experiment [5] addresses T1, UBA5. The experiment is described as follows: Fluorescence polarization. Type of experiment: biochemical. As to conditions: titration. In short, it runs like this:
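UBA5 (1 μM) preincubated 1 h with test compound (0–25 μM), then UFM1 (2.5 μM) and ATP (20 μM) added for 30 min at RT. Transcreener detection reagent (anti-AMP antibody, Alexa Fluor 633 AMP tracer) added for 1.5 h. AMP read as fluorescence polarization. IC50 by curve fitting, triplicate.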
A general note: In fluorescence polarisation assays a small probe gives low polarisation when free and higher when bound to something large.

In experiment [6] the test system is global cellular ubiquitination in HEK293T cells. Put plainly: Global cellular ubiquitination. Type of experiment: cell-based, Human. To be noted: compounds 60 μM, TAK-243 125 or 250 nM, 5 h.

Structures are written as SMILES.

By IC50 is commonly meant the point on the concentration scale where inhibition reaches its midpoint. For the compound `COc1ccc(CNC(=O)CCl)cc1OC` [DKM 2-93], the “UBA5-UFM1 thioester formation (UFM1 activation)” value in experiment [1] is “significantly reduced UFM1 activation”. For the same compound, the results for the IC50 in experiment [2] and in experiment [4] were 547 µM and 430 µM, respectively. The “interference with the AMP-Glo detection system” value in experiment [3] is recorded as “does not significantly interfere”. Further, the “inhibition of UBA5 reaction in FP assay” value in experiment [5] is reported as “dose-dependently inhibited the reaction”.

Take `Nc1ncnc2c1ncn2[C@@H]1O[C@H](COS(N)(=O)=O)[C@@H](O)[C@H]1O` [adenosine 5’-sulfamate (ADS), adenosine 5’-sulfamate]: the IC50 in experiment [4] was 13 µM.

On to `NS(=O)(=O)OC[C@H]1C[C@@H](Nc2ccnc3cc(-c4cccc(SC(F)(F)F)c4)nn23)[C@H](O)[C@@H]1O` [TAK-243], for which, in experiment [6], the global cellular ubiquitination result is “markedly reduced global cellular ubiquitination”.
